Results pooled from the literature.
Target: 5'-AMP-activated protein kinase catalytic subunit alpha-1 (PRKAA1, Homo sapiens, UniProt Q13131)

With `CCCCNc1ncc2c(-c3ccc(F)cc3)nn(C[C@H]3CC[C@H](N)CC3)c2n1` the inhibition was 22.8% (target engagement in cells, inhibitor, chemoproteomics; 20 mM).
The remaining activity of `CC(C)(C)c1nc2c(s1)c1nc(N)ncc1c1ccc(NS(=O)(=O)c3c(F)cccc3F)c(F)c12` is reported as 81% (enzyme activity, inhibitor, radiometric; 1 µM).
`O=C(Nc1cccnn1)N1CC(C/C=C/c2cncc(Oc3ccc(C(F)(F)F)cn3)n2)C1` gave a remaining binding of 100% (cell-free assay, competition with immobilised ligand; 1 µM).
The inhibition of `CCN1CCN(Cc2ccc(NC(=O)c3ccc(C)c(Oc4ccnc5[nH]ccc45)c3)cc2C(F)(F)F)CC1` is reported as -32.8% (target engagement in cells, inhibitor, chemoproteomics; Huh-7; 1 µM).
With `C=CC(=O)Nc1cc(Nc2nccc(Nc3cc(Cl)c(F)cc3C(C)(C)O)n2)c(OC)cc1N1CC[C@@H](N(C)C)C1` the inhibition was -6% (enzyme activity, inhibitor; 1 µM).
The inhibition of `COc1cccc2c(NCc3ccccc3)nc(-n3c(N)nc4ccccc43)nc12` is reported as 8.3% (target engagement in cells, inhibitor, chemoproteomics; 20 mM).
`Cc1ncc([N+](=O)[O-])n1C(=NO)c1ccccc1C(F)(F)F` gave an inhibition of 7.33% (enzyme activity, inhibitor; 10 µM).
`FC(F)(F)Oc1cccc(-c2cnc3ccc(-c4ccncc4)nn23)c1` gave an activity vs control of 81% (enzyme activity, inhibitor, radiometric; 1 µM).
`CCc1ccccc1C(=O)Nc1n[nH]c2c(C)c(F)c(C3C(C#N)=C(C)N(C)C(C)=C3C#N)cc12` gave a remaining binding of 7.5% (cell-free assay, competition with immobilised ligand; 1 µM).
`Nc1ncnc2occ(-c3ccc(NC(=O)Nc4cc(C(F)(F)F)ccc4F)cc3)c12` gave a remaining signal of 5.3% (cell-free assay; 20 µM).
The remaining activity of `Cc1ccc(C(=O)Nc2ccc(CN3CCN(C)CC3)c(C(F)(F)F)c2)cc1C#Cc1cnc2cccnn12` is reported as 73% (enzyme activity; 23.5 nM).
`Nc1cnc(N2CCc3cc(S(=O)(=O)Nc4c(F)cc(Cl)cc4F)cc(N4CCCC4=O)c32)nc1` has a remaining binding of 100% (cell-free assay, competition with immobilised ligand; 1 µM).
With `CC(C)(C)c1nc(-c2cccc(NS(=O)(=O)c3c(F)cccc3F)c2F)c(-c2ccnc(N)n2)s1` the remaining activity was 49% (enzyme activity, inhibitor, radiometric; 1 µM).
For `CN1CC(Oc2cnc(C#N)cc2-c2ccn3nc(NC(=O)C4CC4)cc3c2)C1`, the inhibition was 5% (enzyme activity, inhibitor; 1 µM).
